High-throughput results: PubChem BioAssay, several laboratories
RGS7-Gao: regulators of human RGS7-Galphao interaction. P09471. AID 1439. Multiplexed bead flow cytometry, RGS7-Galphao binding; actives lie on both sides. actives 0.35% (n = 220,000). binding response (% of control), % at 10 µM; in the data active = binding response below about 49% or above about 150%; inconclusive = no clear call, values can overlap the other calls; inactive = in between;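 also: fluorescent Galphao held in activated GDP-AlF4 state binding bead-coupled RGS7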
Target sequence (P09471 whole entry, looked up): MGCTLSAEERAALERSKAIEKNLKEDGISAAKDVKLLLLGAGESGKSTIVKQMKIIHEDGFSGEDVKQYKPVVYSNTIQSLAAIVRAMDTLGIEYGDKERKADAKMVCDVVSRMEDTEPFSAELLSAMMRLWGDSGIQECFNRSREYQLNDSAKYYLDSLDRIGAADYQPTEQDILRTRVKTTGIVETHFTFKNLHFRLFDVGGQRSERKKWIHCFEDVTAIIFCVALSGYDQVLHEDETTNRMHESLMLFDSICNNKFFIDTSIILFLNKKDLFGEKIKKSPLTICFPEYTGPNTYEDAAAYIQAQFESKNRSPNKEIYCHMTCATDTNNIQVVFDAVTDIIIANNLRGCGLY
RGS8-Gao: regulators of human RGS8-Galphao interaction; multiplexed bead flow cytometry, RGS8-Galphao binding; actives lie on both sides; actives 0.34% (n = 220,000); response (percent of control binding), % at 10 µM; in the data active = response below about 60% or above about 140%; inactive = in between;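 also: Galphao activated as the GDP aluminium fluoride complex binding bead-coupled RGS8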
RGS4-Gao reg: human RGS4-Galphao interaction regulation | P09471 | Multiplexed bead flow cytometry, RGS4-Galphao binding; actives lie on both sides | binding response (% of control), % at 10 µM | actives 0.33% (n = 220,000) | AID 1415; in the data active = binding response below about 49% or above about 150%; inactive = in between;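 also: fluorescent Galphao activated with aluminum fluoride binding bead-coupled RGS4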
RGS16-Gao HTS: RGS16-Galphao interaction regulator (human); O15492+P09471; bead-based flow cytometry RGS16-Galphao binding, fluorescence; actives lie on both sides; binding response (% of control), % at 10 µM; actives 0.38% (n = 220,000); AID 1441;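 also: Galphao activated by GDP with aluminum fluoride before binding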
Target sequence (O15492 whole entry, looked up): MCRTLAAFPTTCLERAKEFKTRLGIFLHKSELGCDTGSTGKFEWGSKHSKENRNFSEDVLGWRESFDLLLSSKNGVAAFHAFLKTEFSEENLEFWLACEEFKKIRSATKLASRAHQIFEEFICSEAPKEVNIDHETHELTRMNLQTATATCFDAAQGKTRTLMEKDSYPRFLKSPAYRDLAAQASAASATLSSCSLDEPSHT
Target sequence (P09471 whole entry, looked up): as the sequence (P09471 whole entry, looked up) above
Calb biofilm kill: mixture kills Candida albicans biofilm cells. C. albicans biofilm persisters + clotrimazole, fluorescence viability; primary screen in compound mixtures of four per well. inhibition, % at 7.6 µM. actives 0.02% (n = 120,000);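 active = inhibition above 30.3% in the primary screen of four-compound pools, then above 30% when the compound was retested; inconclusive = passed the primary limit but could not be retested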;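 also: compounds exposed to preformed 24 h biofilms for 48 h; 0% = untreated biofilm control and 100% = clotrimazole plus chlorhexidine kill blank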
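System: C. albicans CAF4-2 wild-type biofilms; Medium: RPMI/MOPS medium, pH 7.0; Reagent: Clotrimazole, 50 µg/mL; Times: biofilm formation 24 h, compound exposure 48 h, 37 °C; Detection: 2-h Alamar Blue fluorescence, 535/590 nm excitation/emission; Evaluation: percent inhibition of biofilm viability.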
RGS4-Gao HTS: regulators of human RGS4-Galphao interaction; actives 99% (n = 1,600); shares compounds with RGS16-Gao HTS; RGS4–Galpha-o binding response, % at 10 µM; multiplexed bead flow cytometry, RGS–Galpha-o binding;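 also: fluorescently labeled Galpha-o bound to GDP with aluminium fluoride binding biotinylated RGS beads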
Biotin-avidin: biotin-avidin bead binding disruption counter-screen | 1,700 tested, under 10 active | AID 1783 | streptavidin beads, fluorescein-biotin binding, flow cytometry | inhibition, % at 10 µM | shares compounds with RGS16-Gao HTS;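 active = inhibition above 50%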;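 also: median green fluorescence of gated singlet beads compared with DMSO control wells; 0% = DMSO wells and 100% = complete loss of bead fluorescence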
RGS8-Gao confirm: RGS8-Galphao interaction regulation, single point confirmation; shares compounds with RGS16-Gao HTS; bead-based flow cytometry RGS8-Galphao binding, fluorescence; actives lie on both sides; binding response (% of control), % at 10 µM; actives 3% (n = 1,700); AID 1836; in the data active = binding response below about 72% or above about 130%; inactive = in between;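 also: Galphao activated as GDP AlF4 complex before binding bead RGS8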
RGS7-Gao confirm: RGS7-Galphao interaction regulation, single point confirmation; shares compounds with RGS16-Gao HTS; bead-based flow cytometry RGS7-Galphao binding; actives lie on both sides; response (percent of control binding), % at 10 µM; actives 7.8% (n = 1,700); in the data active = response below about 75% or above about 130%; inactive = in between;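 also: fluorescent Galphao activated with GDP and aluminum fluoride binding bead-coupled RGS7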
RGS16-Gao single: RGS16-Galphao interaction regulation, single point confirmation; actives 4% (n = 1,700); bead-based flow cytometry, RGS16-Galphao binding; actives lie on both sides; response (% of control binding), % at 10 µM; shares compounds with RGS16-Gao HTS; AID 1838; in the data active = response below about 74% or above about 130%; inactive = in between;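 also: Galphao activated as the GDP aluminium fluoride complex binding bead-coupled RGS16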
RGS4-Gao confirm: confirmation of regulators of human RGS4-Galphao interaction | shares compounds with RGS16-Gao HTS | RGS4-Galphao binding, multiplexed bead flow cytometry; actives lie on both sides | binding response (% of control), % at 10 µM | actives 4% (n = 1,700); in the data active = binding response below about 74% or above about 130%; inactive = in between
RGS19-Gao single: confirmation of regulators of human RGS19-Galphao interaction; actives 5% (n = 1,700); response (percent of control binding), % at 10 µM; bead-based flow cytometry RGS19-Galphao binding; actives lie on both sides; shares compounds with RGS16-Gao HTS; in the data active = response below about 50% or above about 160%; inactive = in between;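 also: 100% = no compound control and 0% = blank background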
Numbers without * were called inactive; [ ] = another dose, or the depositor's remark. Only some compounds are listed: those with a hit (about 0.74% of all), similar ones and a draw of the others. Unless noted, no rule for the calls is given here.

What do the screens show for `COc1ccc2c(c1OC)C(=O)N1N=C(c3ccc(F)cc3)CC21` (stereo not drawn)?
RGS7-Gao: 99.0; RGS8-Gao: 101.0; RGS4-Gao reg: 97.4; RGS16-Gao HTS: 97.8; Calb biofilm kill: 6.2

Results for CSc1nncc(/C(C)=N/O)n1 ?
RGS7-Gao: 97.8; RGS8-Gao: 94.7; RGS4-Gao reg: 95.6; RGS16-Gao HTS: 92.8; Calb biofilm kill: -7.0

Results for C/C(Cc1ccccc1)=N\NC(=O)CNC(=O)c1ccccc1Br ?
RGS7-Gao: 86.1; RGS8-Gao: 72.7; RGS4-Gao reg: 87.5; RGS16-Gao HTS: 16.6*; Calb biofilm kill: 13.1; RGS4-Gao HTS: 87.5*; Biotin-avidin: -0.4; RGS8-Gao confirm: 101.0; RGS7-Gao confirm: 74.9*; RGS16-Gao single: 93.0; RGS4-Gao confirm: 79.7; RGS19-Gao single: 83.4

Results for CCC(CC)NC(=O)c1cccc([N+](=O)[O-])c1C ?
RGS7-Gao: 113.5; RGS8-Gao: 137.9; RGS4-Gao reg: 115.8; RGS16-Gao HTS: 237.2*[activator]; Calb biofilm kill: 11.8; RGS4-Gao HTS: 115.8*; Biotin-avidin: -0.1; RGS8-Gao confirm: 100.8; RGS7-Gao confirm: 100.2; RGS16-Gao single: 99.3; RGS4-Gao confirm: 98.4; RGS19-Gao single: 98.7

How did Cc1cc(NC(=O)CSc2nc(-c3ccccc3)cs2)no1 do in these assays?
Biotin-avidin: -0.6; RGS8-Gao confirm: 98.1; RGS7-Gao confirm: 99.5; RGS16-Gao single: 96.8; RGS4-Gao confirm: 98.9; RGS19-Gao single: 117.5

How did CCOc1cc(C=O)cc(Br)c1OCC(=O)NCCc1ccccc1 do in these assays?
RGS7-Gao: 99.7; RGS8-Gao: 98.4; RGS4-Gao reg: 100.1; RGS16-Gao HTS: 99.5; Calb biofilm kill: 12.3

How did Cc1cc(/C=N/Nc2nc(N3CCOCC3)nc(N3CCOCC3)n2)c(C)n1-c1ccccc1 do in these assays?
RGS7-Gao: 50.8; RGS8-Gao: 7.9*; RGS4-Gao reg: 26.5*; RGS16-Gao HTS: 28.1; Calb biofilm kill: 11.5; Biotin-avidin: 0.0; RGS8-Gao confirm: 100.4; RGS7-Gao confirm: 101.2; RGS16-Gao single: 100.7; RGS4-Gao confirm: 100.9; RGS19-Gao single: 112.9

How did O=C(NC(=O)c1cnccc1C(F)(F)F)Nc1ccccc1 do in these assays?
RGS7-Gao: inconclusive; RGS8-Gao: 87.9; RGS4-Gao reg: 85.7; RGS16-Gao HTS: 87.2; Calb biofilm kill: 9.4

Results for COc1ccc(NC(=O)CCCn2c(=O)oc3ccccc32)cc1Cl ?
RGS7-Gao: 88.7; RGS8-Gao: 71.3; RGS4-Gao reg: 88.1; RGS16-Gao HTS: 8.8*; Calb biofilm kill: 4.4; RGS4-Gao HTS: 88.1*

What do the screens show for `Cc1c(C(=O)NC(C)CCc2ccccc2)cccc1[N+](=O)[O-]` (stereo not drawn)?
RGS7-Gao: 104.0; RGS8-Gao: 106.1; RGS4-Gao reg: 105.6; RGS16-Gao HTS: 113.4

How did Cc1ccc(S(=O)(=O)Nc2csc(C)c2C(=O)O)cc1 do in these assays?
RGS7-Gao: inconclusive; RGS8-Gao: 100.7; RGS4-Gao reg: 107.2; RGS16-Gao HTS: 108.7; Calb biofilm kill: 12.5

What do the screens show for `O=C(CC(C(=O)N1CCc2ccccc21)n1ccnc1)NCc1ccccc1` (stereo not drawn)?
RGS7-Gao: 112.6; RGS8-Gao: 142.7*[activator]; RGS4-Gao reg: 114.9; RGS16-Gao HTS: 475.8; RGS4-Gao HTS: 114.9*; Biotin-avidin: 2.0; RGS8-Gao confirm: 101.8; RGS7-Gao confirm: 103.6; RGS16-Gao single: 103.8; RGS4-Gao confirm: 102.3; RGS19-Gao single: 100.2

What do the screens show for `CSc1ccccc1NC(=O)C(=O)c1c[nH]c2ccccc12`?
RGS7-Gao: 78.2; RGS8-Gao: 89.0; RGS4-Gao reg: 81.7; RGS16-Gao HTS: 81.9; Calb biofilm kill: 10.7

How did O=C1C[C@H]2[C@H](CO)[C@@H](OC(=O)c3ccc(-c4ccccc4)cc3)C[C@H]2O1 do in these assays?
RGS7-Gao: inconclusive; RGS8-Gao: 102.0; RGS4-Gao reg: 106.1; RGS16-Gao HTS: 102.1; Calb biofilm kill: 9.7

How did COc1ccc(C(=O)c2cc([N+](=O)[O-])ccc2N2CCOCC2)cc1 do in these assays?
RGS7-Gao: 92.7; RGS8-Gao: 86.7; RGS4-Gao reg: 88.6; RGS16-Gao HTS: 68.7; Calb biofilm kill: -12.2

How did COc1cccc(/C=N/NC(=O)c2ccccc2)c1OS(=O)(=O)c1ccccc1 do in these assays?
RGS7-Gao: 89.0; RGS8-Gao: 75.0; RGS4-Gao reg: 91.0; RGS16-Gao HTS: 25.0*; Calb biofilm kill: 13.0; RGS4-Gao HTS: 91.0*; Biotin-avidin: -1.2; RGS8-Gao confirm: 101.4; RGS7-Gao confirm: 100.5; RGS16-Gao single: 96.8; RGS4-Gao confirm: 100.2; RGS19-Gao single: 100.1

What do the screens show for `Cc1cc(C)cc(C(=O)OCC(=O)NCc2cccs2)c1`?
RGS7-Gao: 106.8; RGS8-Gao: 125.1; RGS4-Gao reg: 109.8; RGS16-Gao HTS: 175.7*[activator]; Calb biofilm kill: -7.1; RGS4-Gao HTS: 109.8*; Biotin-avidin: -0.8; RGS8-Gao confirm: 95.7; RGS7-Gao confirm: 92.8; RGS16-Gao single: 95.2; RGS4-Gao confirm: 95.6; RGS19-Gao single: 97.0

What do the screens show for `CC(=O)c1c(C)[nH]c(C(=O)NCc2ccco2)c1C`?
RGS7-Gao: 101.1; RGS8-Gao: 100.4; RGS4-Gao reg: 102.1; RGS16-Gao HTS: 99.6; Calb biofilm kill: -9.9

How did O=C(NCc1ccco1)c1ccc(S(=O)(=O)N2CCCc3ccccc32)cc1 do in these assays?
RGS7-Gao: 88.5; RGS8-Gao: 77.3; RGS4-Gao reg: 79.8; RGS16-Gao HTS: -44.4*; RGS4-Gao HTS: 79.8*
